High-throughput results (PubChem)
H69AR growth 86K – proliferation blockers of H69AR lung cancer cells, primary screen, cell-based, human, 86K library; H69AR lung tumor viability, ATP luminescence, 72 h; hits give low values; AID 598, 2007; 85,000 compounds, 6% hits; viability, % at 10 µM;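 active = viability at or below 40%; inactive = viability above 40%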;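 also: multidrug resistant small cell line overexpressing MRP-1 efflux transporter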
Fibroblast inh – antiproliferative effect on LL 47 fibroblasts – human, LL 47 cells, CellTiter-Glo luminescence, primary screen. LL 47 human lung fibroblast viability, ATP luminescence; hits give low values. viability, % at 10 µM. AID 719, 2007. 85,000 compounds, 1.1% hits;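 active = viability at or below 50% in the single dose screen; inactive = viability above 50%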;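 also: compound exposure lasted 72 h before the ATP readout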
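Test system: LL 47 human lung fibroblasts; Quantity: 1,150 cells/well; Buffer or medium: IMEM plus 15% FBS; Dosing: tenfold compound dosing solution, DMSO at 0.1%; Timing: overnight cell rest, 72 h compound treatment at 37 °C; Detection: ATP-based CellTiter-Glo luminescent readout; Read-out basis: viability percentage against median untreated-cell control; Controls: cell-only wells, no compound.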
HUVEC inhibit – inhibitors of HUVEC proliferation, primary screen, cell-based, 384-well. CellTiter-Glo luminescence, 72 h; hits give low values. viability, % at 10 µM (by protocol). 86,000 compounds, 1.1% hits. AID 648, 2007;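 active = viability at or below 30%; inactive = viability above 30%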
HCT116 PTEN-null – growth suppression of PTEN-null HCT116, primary screen, cell-based, CellTiter-Glo; HCT116 PTEN-null viability, 60 h; hits give low values; viability, % at 10 µM; 140,000 compounds, 1.2% hits; AID 827, 2007;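 active = viability at or below a set limit, 4 SD under the median of all tested compounds, cut at about 3.7% in these data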;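 also: PTEN knockout HCT116 line with beta catenin targeted HCT116 as companion control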
HCT116 bCat-KO – primary screen for growth suppressors in beta-catenin knockout HCT116 cells (colon tumor, human); HCT116 beta-catenin knockout viability, CellTiter-Glo, 60 h; hits give low values; viability, % at 10 µM; 140,000 compounds, 1.5% hits; AID 818, 2007;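 active = viability at or under a set limit, the compound median less 4 SD, cut at about 6% in these data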
A number is an active result. The full list was thinned out, with hits kept by preference.

How did COc1ccc(NC(=O)C2CCCN2S(=O)(=O)c2cccc3cccnc23)c(OC)c1 (stereo not drawn) do in these assays?
H69AR growth 86K: inactive; Fibroblast inh: inactive; HUVEC inhibit: inactive; HCT116 PTEN-null: inactive; HCT116 bCat-KO: inactive

Results for CCC(=O)N1c2ccccc2-c2nnc(SC)nc2OC1c1ccc(N(C)C)cc1 (stereo not drawn) ?
H69AR growth 86K: inactive; Fibroblast inh: inactive; HUVEC inhibit: inactive; HCT116 PTEN-null: inactive; HCT116 bCat-KO: inactive

Results for COc1cc2cc(C(c3nnnn3C(C)(C)C)N3CCc4ccccc43)c(=O)[nH]c2cc1OC (stereo not drawn) ?
H69AR growth 86K: inactive; Fibroblast inh: inactive; HUVEC inhibit: inactive; HCT116 PTEN-null: inactive; HCT116 bCat-KO: inactive

How did CCOc1cc(C#N)c(NC(=O)c2ccco2)cc1OCC do in these assays?
H69AR growth 86K: 31; Fibroblast inh: inactive; HUVEC inhibit: inactive; HCT116 PTEN-null: inactive; HCT116 bCat-KO: inactive

Results for Nc1ccc(Nc2nc(-c3ccncc3)cs2)cc1 ?
H69AR growth 86K: 36.9; Fibroblast inh: inactive; HUVEC inhibit: inactive; HCT116 PTEN-null: inactive; HCT116 bCat-KO: inactive

How did CCNc1nc(N)c(C(=O)c2ccc(Cl)s2)s1 do in these assays?
H69AR growth 86K: 28; Fibroblast inh: inactive; HUVEC inhibit: inactive; HCT116 PTEN-null: inactive; HCT116 bCat-KO: inactive

Results for COc1ccc(Cl)cc1N(CC(=O)NCC(C)C)S(=O)(=O)c1ccc(C)c([N+](=O)[O-])c1 ?
HCT116 PTEN-null: inactive; HCT116 bCat-KO: inactive

How did CC(NCc1ccc(-c2ccccc2)cc1)C(O)c1ccccc1 (stereo not drawn) do in these assays?
HCT116 PTEN-null: inactive; HCT116 bCat-KO: 2.8

Results for CC(C)(C)OC(=O)N1CCC(c2cc(=O)n3[nH]c(-c4ccc(Cl)cc4)cc3n2)CC1 ?
H69AR growth 86K: 11; Fibroblast inh: inactive; HUVEC inhibit: inactive; HCT116 PTEN-null: inactive; HCT116 bCat-KO: inactive

Results for COc1cc2nc(C3CC3)n(NC(=O)c3ccc(F)cc3)c(=O)c2cc1OC ?
H69AR growth 86K: inactive; Fibroblast inh: inactive; HUVEC inhibit: inactive; HCT116 PTEN-null: inactive; HCT116 bCat-KO: inactive

Results for O=C(Nc1ccc(F)cc1)c1nsc(Cl)c1Cl ?
H69AR growth 86K: 37.1; Fibroblast inh: inactive; HUVEC inhibit: inactive; HCT116 PTEN-null: inactive; HCT116 bCat-KO: inactive

Results for O=[N+]([O-])c1cc2oc3c(c2c(C=NCc2ccncc2)c1O)CCCC3 ?
HCT116 PTEN-null: inactive; HCT116 bCat-KO: inactive

Results for CCN1/C(=C/c2ccc3cc(C)ccc3[n+]2CC)Sc2ccccc21 ?
HCT116 PTEN-null: 1.3; HCT116 bCat-KO: 1.2

What do the screens show for `COC(=O)c1cc(=O)nc2sc(-c3ccc(F)cc3)nn12`?
H69AR growth 86K: 35.6; Fibroblast inh: inactive; HUVEC inhibit: inactive; HCT116 PTEN-null: inactive; HCT116 bCat-KO: inactive

Results for Cc1ccc(-n2ncc(C(=O)N3CCc4ccccc4C3)c2NC(=O)c2ccco2)cc1C ?
H69AR growth 86K: 26; Fibroblast inh: inactive; HUVEC inhibit: inactive; HCT116 PTEN-null: inactive; HCT116 bCat-KO: inactive

How did CC1Cc2ccccc2N1C(=O)CSc1nnc(-c2ccc(S(=O)(=O)N3CCOCC3)cc2)n1C (stereo not drawn) do in these assays?
HCT116 PTEN-null: inactive; HCT116 bCat-KO: inactive

What do the screens show for `CCOc1ccccc1NC(=O)CCCN1C(=S)NC(C)(C)CC1C` (stereo not drawn)?
HCT116 PTEN-null: inactive; HCT116 bCat-KO: inactive

What do the screens show for `O=C(c1ccc2c(c1)OCO2)N(Cc1ccco1)C1(C(=O)NC2CCCCC2)CCCCC1`?
HCT116 PTEN-null: inactive; HCT116 bCat-KO: inactive

Results for O=S(=O)(c1ccc(NC2CCCc3ccccc32)nc1)N1CCOCC1 (stereo not drawn) ?
H69AR growth 86K: inactive; Fibroblast inh: inactive; HUVEC inhibit: inactive; HCT116 PTEN-null: inactive; HCT116 bCat-KO: inactive

Results for CCc1ccc(C(=O)CN2CCSC2=N)cc1 ?
HCT116 PTEN-null: inactive; HCT116 bCat-KO: inactive

How did Cn1c(=O)c2c(nc(NCc3ccc4c(c3)OCO4)n2Cc2ccccc2Cl)n(C)c1=O do in these assays?
H69AR growth 86K: 38.3; Fibroblast inh: inactive; HUVEC inhibit: inactive; HCT116 PTEN-null: inactive; HCT116 bCat-KO: inactive

What do the screens show for `CCOC(=O)c1ccc(N/C=C/C(=O)c2ccco2)cc1`?
H69AR growth 86K: 17; Fibroblast inh: inactive; HUVEC inhibit: inactive; HCT116 PTEN-null: inactive; HCT116 bCat-KO: inactive

Results for O=C(Nc1nnc(-c2ccc3c(c2)CCCC3)o1)c1ccccc1Cl ?
H69AR growth 86K: 23.2; Fibroblast inh: inactive; HUVEC inhibit: 22.6; HCT116 PTEN-null: inactive; HCT116 bCat-KO: inactive

How did Cc1ccc(C(=O)C[n+]2ccc(-c3nnc4n3CCC4)cc2)cc1 do in these assays?
HCT116 PTEN-null: inactive; HCT116 bCat-KO: inactive

What do the screens show for `COc1ccc(OC)c(/C=C/C(=O)N2C(=O)c3cccc(N)c3C2=O)c1`?
HCT116 PTEN-null: inactive; HCT116 bCat-KO: inactive

What do the screens show for `O=C1C2CSCN2C(=O)CN1CCCN1CCN(C(c2ccccc2)c2ccccc2)CC1` (stereo not drawn)?
HCT116 PTEN-null: inactive; HCT116 bCat-KO: inactive

Results for COc1ccc(C(=O)O/N=C/c2c(C(F)(F)F)nn(C)c2SCc2ccccc2Cl)cc1 ?
HCT116 PTEN-null: inactive; HCT116 bCat-KO: 4.2

What do the screens show for `COc1ccccc1CNC(=O)C(C)NS(=O)(=O)c1ccc(Br)cc1` (stereo not drawn)?
H69AR growth 86K: inactive; Fibroblast inh: inactive; HUVEC inhibit: inactive; HCT116 PTEN-null: inactive; HCT116 bCat-KO: inactive

Results for Clc1ccc(Cn2cc(/C=N/n3cnnc3)c3ccccc32)c(Cl)c1 ?
H69AR growth 86K: inactive; Fibroblast inh: inactive; HUVEC inhibit: 13; HCT116 PTEN-null: inactive; HCT116 bCat-KO: inactive

What do the screens show for `O=C(CC(SCCO)c1ccc2c(c1)OCO2)c1ccco1` (stereo not drawn)?
H69AR growth 86K: 16; Fibroblast inh: inactive; HUVEC inhibit: inactive; HCT116 PTEN-null: inactive; HCT116 bCat-KO: inactive

What do the screens show for `COCc1cc(CN2CCN(C)CC2)c(O)c2ncccc12`?
H69AR growth 86K: 25.3; Fibroblast inh: inactive; HUVEC inhibit: inactive; HCT116 PTEN-null: inactive; HCT116 bCat-KO: inactive

Results for CCOC(=O)c1c(C)c(C(=O)Nc2cc(OC)ccc2OC)c(C)n1CC ?
H69AR growth 86K: inactive; Fibroblast inh: inactive; HUVEC inhibit: inactive; HCT116 PTEN-null: inactive; HCT116 bCat-KO: inactive

What do the screens show for `C/C(=N\O)c1ccc2c3ccccc3n(C)c2c1`?
H69AR growth 86K: inactive; Fibroblast inh: inactive; HUVEC inhibit: 24; HCT116 PTEN-null: inactive; HCT116 bCat-KO: inactive

Results for CCCS(=O)(=O)N1CCN(Cc2ccc3c(c2)c2ccccc2n3CC)CC1 ?
HCT116 PTEN-null: inactive; HCT116 bCat-KO: inactive

How did Cn1c(SCC(=O)N/N=C/c2ccc([N+](=O)[O-])s2)nnc1-c1ccccc1 do in these assays?
HCT116 PTEN-null: 1.6; HCT116 bCat-KO: 1.9

How did N#Cc1c(-c2ccc(Br)cc2)cc(-c2cccnc2)nc1N do in these assays?
HCT116 PTEN-null: inactive; HCT116 bCat-KO: inactive
